T cruzi inh: inhibitors of intracellular T. cruzi growth, primary screen, luminescence, NIH3T3 host cells; AID 1885, 2009; T. cruzi beta-gal in NIH3T3, 90 h; inhibition, % (no concentration beside the values); hit rate 1.4% among 300,000;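 active means mean inhibition across valid replicates above about 55%, limit read from the data; inconclusive means mean below that limit but half or more replicates reach it; inactive means mean below it, under half of replicates reach it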;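 further: signal also drops with host cell toxicity which is not excluded here; 0% = plate median of DMSO wells and 100% = zero luminescence signal; higher percent means less beta-gal luminescence so fewer parasites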
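Read-out: Parasite load inhibition, % | Test system: Mouse NIH/3T3 fibroblasts infected with β-gal-expressing T. cruzi Tulahuen C4 | Amount: 5,000 cells/well | Medium: DMEM, 2% fetal bovine serum | Signal: GalScreen β-gal luminescence, detergent lysis, 60 min | Timing: 3 h attach, ≥90 h co-culture | Also added: Tulahuen C4 trypomastigotes, 5000/well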
DNA FID counter-1: compounds displacing fluorescent DNA intercalator, primary screen, artefact control for HCV NS3 helicase inhibitor project, biochemical, FID fluorescence. DNA fluorescent intercalator displacement. inhibition, % at 7.9 µM. hit rate 0.17% among 290,000;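 further: 0% = vehicle and 100% = reference compound; higher means more ethidium bromide displaced from hairpin DNA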
MEKK3 PB1 HTS: modulators of MEKK3-MEK5 PB1 binding, primary screen, biochemical, wildtype MEKK3, multiplex bead flow cytometry, Alexa488-MEK5; binding response (% of control), % at 10 µM; bead-based flow cytometry, Alexa488-MEK5 binding to MEKK3; actives lie on both sides; 0 = blocked by unlabeled MEK5, 100 = vehicle; hit rate 1.4% among 290,000; AID 1529, 2009;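 active means binding response more than 3 SD above or below the average of its plate-row segment, actives on both sides; inconclusive means wells at one plate position flagged as instrument error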;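 further: Alexa488 bead fluorescence after subtracting the streptavidin-only scavenger bead signal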
Target sequence (Q99759 whole entry, looked up): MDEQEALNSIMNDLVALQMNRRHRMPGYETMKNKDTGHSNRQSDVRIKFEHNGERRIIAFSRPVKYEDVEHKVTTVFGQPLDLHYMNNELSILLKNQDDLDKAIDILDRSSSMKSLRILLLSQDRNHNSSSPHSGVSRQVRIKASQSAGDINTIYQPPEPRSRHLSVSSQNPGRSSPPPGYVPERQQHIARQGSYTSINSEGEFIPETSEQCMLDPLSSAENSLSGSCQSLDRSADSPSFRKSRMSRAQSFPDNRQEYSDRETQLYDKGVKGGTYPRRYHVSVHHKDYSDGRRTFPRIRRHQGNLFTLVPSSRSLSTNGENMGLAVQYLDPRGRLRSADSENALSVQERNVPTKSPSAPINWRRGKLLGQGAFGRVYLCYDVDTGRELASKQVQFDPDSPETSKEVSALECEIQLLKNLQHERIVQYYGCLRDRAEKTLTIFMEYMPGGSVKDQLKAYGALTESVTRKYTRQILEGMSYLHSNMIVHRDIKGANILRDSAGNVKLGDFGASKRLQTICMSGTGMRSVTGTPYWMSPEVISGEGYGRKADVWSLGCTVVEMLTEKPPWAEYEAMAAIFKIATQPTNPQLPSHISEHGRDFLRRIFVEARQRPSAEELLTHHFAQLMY
MEKK2mut PB1 HTS: MEK5 binding signal on mutant MEKK2 PB1, primary screen, biochemical, multiplex bead flow cytometry, Alexa488-MEK5 | hit rate 0.35% among 290,000 | Alexa488-MEK5 binding to MEKK2 mutant | percent response, % at 10 µM | AID 1530, 2009; in the data active means percent response above about 24%, passing the limit was not always enough
MEKK2 WT-MEK5: modulators of MEK5 binding to wildtype MEKK2, primary screen, biochemical, multiplex bead flow cytometry, Alexa488-MEK5. Alexa488-MEK5 binding to MEKK2 WT; actives lie on both sides. hit rate 1.1% among 290,000. AID 1531, 2009. Mitogen-activated protein kinase kinase kinase 2 (Homo sapiens), Q9Y2U5. binding response (% of control), % at 10 µM; in the data active means binding response below about 67% or above about 130%; inconclusive means no clear call, values can overlap the other calls; inactive means in between
NS3 helicase inh: inhibitors of HCV NS3 helicase, primary screen, biochemical, Cy5 molecular beacon fluorescence. Hepatitis C virus NS3 helicase. inhibition, % at 10.9 µM. hit rate 0.56% among 290,000. NS3 helicase DNA unwinding. AID 1800, 2009;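 active means inhibition above the mean of all tested compounds plus 3 SD, set per campaign, cut at about 35% in these data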;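 further: 0% = DMSO wells and 100% = thioflavine S control wells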
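assay system = NS3 helicase fragment of HCV | buffer or medium = MOPS pH 6.5, MgCl2, DTT, Tween20, BSA | timing = 60 min unwinding reaction at 25 °C after ATP addition | signal = Cy5 beacon fluorescence read at start and 1 h | read-out basis = % inhibition of unwinding | control set = low DMSO, high thioflavine S at 110 µM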
NS3 helicase cf: HCV NS3 helicase inhibitors, retest, confirmation, biochemical, Cy5 molecular beacon fluorescence, triplicate. shares compounds with NS3 helicase inh. NS3 helicase DNA unwinding. inhibition, % at 10.9 µM. hit rate 31% among 1,600. AID 1943, 2009;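 active means inhibition above the mean of all tested compounds plus 3 SD, cutoff set per campaign, cut at about 36% in these data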
DNA FID counter-2: compounds displacing fluorescent DNA intercalator, artefact control for HCV NS3 helicase inhibitor project, biochemical, FID fluorescence, triplicate; shares compounds with NS3 helicase inh; DNA fluorescent intercalator displacement; inhibition, % at 7.9 µM; hit rate 4% among 1,600;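 further: 0% = vehicle and 100% = reference compound; higher means more displacement of ethidium bromide from the DNA hairpin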
FID counter DR: compounds displacing fluorescent intercalator from DNA, dose response, counter-screen for HCV NS3 helicase inhibitor project, biochemical, fluorescence | fluorescent intercalator displacement from DNA | IC50, µM | AID 2172, 2009 | 120 tested, under 10 active | shares compounds with NS3 helicase inh; call rule not given here
Numbers without * were called inactive. Only some compounds are listed: those with a hit (about 4.1% of all), similar ones and a draw of the others. Unless noted, no stated cut-off is given here; in the data, active means inhibition above about 37%; inactive means the rest.

How did O=C(NC(Cc1ccccc1)C(=O)N1CCN(c2ccccn2)CC1)c1ccco1 (stereo not drawn) do in these assays?
T cruzi inh: 6.9; DNA FID counter-1: -26.6; MEKK3 PB1 HTS: 103.0; MEKK2mut PB1 HTS: 1.0; MEKK2 WT-MEK5: 100.0; NS3 helicase inh: 48.6*; NS3 helicase cf: -11.1; DNA FID counter-2: -17.1

How did Cc1ccc(CNC(=O)c2c(-c3ccccc3Cl)noc2C)cc1 do in these assays?
T cruzi inh: 4.3; DNA FID counter-1: -17.6; MEKK3 PB1 HTS: 103.0; MEKK2mut PB1 HTS: 2.0; MEKK2 WT-MEK5: 102.0; NS3 helicase inh: -10.5

How did CC(C)CN=Cc1c(O)c([N+](=O)[O-])cc2oc3c(c12)CCCC3 do in these assays?
T cruzi inh: -8.5; DNA FID counter-1: 18.7; MEKK3 PB1 HTS: 101.0; MEKK2mut PB1 HTS: 8.0; MEKK2 WT-MEK5: 95.0; NS3 helicase inh: 45.8*; NS3 helicase cf: 12.1; DNA FID counter-2: 62.6*

Results for CC(=O)Nc1cccc(OCCCNS(=O)(=O)c2ccc(F)cc2)c1 ?
DNA FID counter-1: -10.2; MEKK3 PB1 HTS: 101.0; MEKK2mut PB1 HTS: 1.0; MEKK2 WT-MEK5: 97.0; NS3 helicase inh: -8.8

How did CC(C)(Oc1ccc(-c2ccco2)cc1)C(=O)O do in these assays?
T cruzi inh: -7.6; DNA FID counter-1: -25.5; MEKK3 PB1 HTS: 101.0; MEKK2mut PB1 HTS: 19.0; MEKK2 WT-MEK5: 108.0; NS3 helicase inh: 41.1*; NS3 helicase cf: 30.1; DNA FID counter-2: 3.5

Results for O=C1/C(=C\c2ccco2)SC(=S)N1C1CCCCC1 ?
T cruzi inh: -1.8; DNA FID counter-1: -9.5; MEKK3 PB1 HTS: 98.0; MEKK2mut PB1 HTS: 0.0; MEKK2 WT-MEK5: 84.0; NS3 helicase inh: 38.9*; NS3 helicase cf: 50.8*; DNA FID counter-2: 18.3

Results for N#C/C(=C(\O)c1cc(Cl)sc1Cl)c1nc2ccccc2[nH]1 ?
T cruzi inh: -15.7; DNA FID counter-1: -6.4; MEKK3 PB1 HTS: 87.0; MEKK2mut PB1 HTS: -7.0; MEKK2 WT-MEK5: 91.0; NS3 helicase inh: 42.9*; NS3 helicase cf: -6.0; DNA FID counter-2: -2.6

What do the screens show for `Cc1ccc(S(=O)(=O)N(C(=O)c2ccco2)c2cc3sc(=O)oc3c3ccccc23)cc1`?
T cruzi inh: -4.5; DNA FID counter-1: -22.2; MEKK3 PB1 HTS: 99.0; MEKK2mut PB1 HTS: -1.0; MEKK2 WT-MEK5: 89.0; NS3 helicase inh: 40.4*; NS3 helicase cf: -8.4; DNA FID counter-2: -3.2

How did Fc1cccc(F)c1/C=C/c1ccc2ccccc2n1 do in these assays?
T cruzi inh: 7.0; DNA FID counter-1: -10.6; MEKK3 PB1 HTS: 107.0; MEKK2mut PB1 HTS: 4.0; MEKK2 WT-MEK5: 107.0; NS3 helicase inh: 8.8

How did O=C(Cc1ccc(Br)cc1)NC1CCSC1=O (stereo not drawn) do in these assays?
T cruzi inh: -0.8; DNA FID counter-1: -3.8; MEKK3 PB1 HTS: 96.0; MEKK2mut PB1 HTS: -3.0; MEKK2 WT-MEK5: 98.0; NS3 helicase inh: -1.4

Results for Cc1cccc(/C(N)=N/OC(=O)N2c3ccccc3Sc3ccccc32)c1 ?
T cruzi inh: 43.4; DNA FID counter-1: 7.8; MEKK3 PB1 HTS: 103.0; MEKK2mut PB1 HTS: 0.0; MEKK2 WT-MEK5: 102.0; NS3 helicase inh: 1.9

What do the screens show for `CCC(C)NCCCOc1cc(Cl)ccc1Cl` (stereo not drawn)?
T cruzi inh: 2.7; DNA FID counter-1: 17.2; MEKK3 PB1 HTS: 104.0; MEKK2mut PB1 HTS: 3.0; MEKK2 WT-MEK5: 103.0; NS3 helicase inh: 5.4

What do the screens show for `COC(=O)C(C)Oc1ccc2c(c1)O/C(=C\c1ccco1)C2=O` (stereo not drawn)?
T cruzi inh: -3.3; DNA FID counter-1: -20.2; MEKK3 PB1 HTS: 105.0; MEKK2mut PB1 HTS: 3.0; MEKK2 WT-MEK5: 104.0; NS3 helicase inh: 32.8

Results for COc1ccc(/C=c2\s/c(=C/C(=O)c3ccc(C)cc3)[nH]c2=O)cc1OC ?
T cruzi inh: -5.5; DNA FID counter-1: -39.1; MEKK3 PB1 HTS: 86.0; MEKK2mut PB1 HTS: 0.0; MEKK2 WT-MEK5: 83.0; NS3 helicase inh: 59.2*; NS3 helicase cf: 11.1; DNA FID counter-2: 3.7

What do the screens show for `CC1=NN(CCc2ccccn2)C(=O)CC1`?
T cruzi inh: -4.6

Results for CC(=O)c1sc(C(=O)O)c(-c2ccco2)c1-c1ccco1 ?
T cruzi inh: -18.4; DNA FID counter-1: -7.5; MEKK3 PB1 HTS: 97.0; MEKK2mut PB1 HTS: 1.0; MEKK2 WT-MEK5: 100.0; NS3 helicase inh: 52.0*; NS3 helicase cf: 35.7; DNA FID counter-2: 39.0*

How did Cc1ccc(/C=C/C(=O)Nc2cccc(S(=O)(=O)N3CCOCC3)c2)o1 do in these assays?
T cruzi inh: -10.8; DNA FID counter-1: -19.7; MEKK3 PB1 HTS: 99.0; MEKK2mut PB1 HTS: 8.0; MEKK2 WT-MEK5: 118.0; NS3 helicase inh: 47.5*; NS3 helicase cf: -1.4; DNA FID counter-2: 17.9

Results for COC(=O)c1cc(S(=O)(=O)N2CCN(c3cccc(Cl)c3)CC2)c[nH]1 ?
T cruzi inh: 5.5; DNA FID counter-1: -13.4; MEKK3 PB1 HTS: 102.0; MEKK2mut PB1 HTS: 0.0; MEKK2 WT-MEK5: 103.0; NS3 helicase inh: -1.4

Results for O=C(c1ccco1)N(CCC(c1ccccc1)c1ccco1)Cc1ccccc1 (stereo not drawn) ?
T cruzi inh: 4.7; DNA FID counter-1: -44.9; MEKK3 PB1 HTS: 90.0; MEKK2mut PB1 HTS: -3.0; MEKK2 WT-MEK5: 87.0; NS3 helicase inh: 50.3*; NS3 helicase cf: 21.4; DNA FID counter-2: -19.5

How did O=C1CC(SC2=NCCS2)C(=O)N1c1cccc(Cl)c1Cl (stereo not drawn) do in these assays?
T cruzi inh: -13.6; DNA FID counter-1: -2.5; MEKK3 PB1 HTS: 86.0; MEKK2mut PB1 HTS: -17.0; MEKK2 WT-MEK5: 87.0; NS3 helicase inh: -2.0

Assay outcomes from PubChem BioAssay.
